Measurements of several laboratories.
Lines come from different studies, so protocols differ.
Target: Serine/threonine-protein kinase PLK2 (PLK2, Homo sapiens, UniProt Q9NYY3)

CC(C)(C)c1nc2c(s1)c1nc(N)ncc1c1ccc(NS(=O)(=O)c3c(F)cccc3F)c(F)c12 — remaining activity (enzyme activity; inhibitor; radiometric; 1 µM): 91%
CCCCN(CCCC)C(=O)CN1C[C@@H](c2cc(OC)c3c(c2)OCO3)[C@H](C(=O)O)[C@H]1CC(C)(C)CCC — remaining binding (cell-free assay; competition with immobilised ligand; 1 µM): 98.4%
CN1CC(Oc2cnc(C#N)cc2-c2ccn3nc(NC(=O)C4CC4)cc3c2)C1 — inhibition (enzyme activity; inhibitor; 1 µM): 1%
Cc1ccc(NC(=O)c2ccc(CN3CCN(C)CC3)cc2)cc1Nc1nc(-c2cccnc2)cs1 — remaining signal (cell-free assay; 0.5 µM): 97.9%
CCN(CC)CCNC(=O)c1c(C)[nH]c(/C=C2\C(=O)Nc3ccc(F)cc32)c1C — inhibition (enzyme activity; inhibitor; 10 µM): 6%
O=C(Nc1cnn(-c2csc(C(=O)NC3COC3)c2)c1)Nc1c(F)cccc1Cl — remaining activity (enzyme activity; inhibitor; 5 µM): 100%
CO[C@@H](C)c1c(Nc2ccc([C@@H](N(C)C(=O)C3CCS(=O)(=O)CC3)C(F)(F)F)cc2)cnc2cc(Cl)nn12 — remaining binding (cell-free assay; competition with immobilised ligand; 1 µM): 100%
COc1cc2ncnc(Nc3ccc(Oc4ccccc4)cc3C)c2cc1OC — inhibition (enzyme activity; inhibitor; 1 µM): 5%
COc1cccc(CNC(=O)c2nc3scc(COCc4ccc(C(=O)O)cc4)c3c(=O)[nH]2)c1 — remaining binding (cell-free assay; competition with immobilised ligand; 1 µM): 56.7%
Cc1cnc(NC2CCOCC2)nc1-n1cnc(C(=O)NC(CN)c2cc(F)cc(Cl)c2)c1 (stereo not drawn) — remaining activity (enzyme activity; inhibitor; radiometric; 1 µM): 69%
CN(C)c1nccc(-c2cnc3ncccn23)n1 — remaining binding (binding; 1 µM): 66%
Cc1ccc(NC(=O)c2ccc(C)c(C(F)(F)F)c2)cc1C#Cc1nn(C2CCC(O)CC2)c2ncnc(N)c12 (stereo not drawn) — remaining signal (cell-free assay; 10 µM): 109%
COc1cc2c(Nc3ccc(Br)cc3F)ncnc2cc1OCC1CCN(C)CC1 — remaining signal (cell-free assay; 0.5 µM): 103%
CNC(=O)Nc1ccc2c(c1)[C@@]1(CC2)OC(=O)N(CC(=O)N(Cc2ccc(F)cc2)[C@@H](C)C(F)(F)F)C1=O — remaining binding (cell-free assay; competition with immobilised ligand; 1 µM): 92%
Cc1ccc(C(=O)Nc2ccc(CN3CCN(C)CC3)c(C(F)(F)F)c2)cc1C#Cc1cnc2cccnn12 — remaining activity (enzyme activity; inhibitor; 23.5 nM): 94%
O=C1NC(=O)c2cc(Nc3ccc(F)cc3)c(Nc3ccc(F)cc3)cc21 — remaining signal (cell-free assay; 0.5 µM): 99.6%
Cc1ccc(Nc2nccc(N(C)c3ccc4c(C)n(C)nc4c3)n2)cc1S(N)(=O)=O — inhibition (enzyme activity; inhibitor; 0.3 µM): -15%
COc1cc(Cl)c(C(=O)N[C@@H](CN[C@H]2CC[C@@H](N)CC2)Cc2ccc(C#N)cc2)cc1-c1ccc(CN[C@H](C)c2ccc(C)cc2)o1 — remaining activity (enzyme activity; inhibitor; 1 µM): 96%
COc1cc(-c2cn(C3CCc4c(F)cccc4N(CC(F)(F)F)C3=O)nn2)ccc1-n1cnc(C)c1 (stereo not drawn) — remaining binding (cell-free assay; competition with immobilised ligand; 1 µM): 100%
CNC(=O)c1cc(Oc2ccc(NC(=O)Nc3ccc(Cl)c(C(F)(F)F)c3)cc2)ccn1 — inhibition (enzyme activity; inhibitor; 0.3 µM): -1%
CO[C@H]1CC[C@H](CNc2ccc(S(=O)(=O)NC(=O)c3ccc(N4CCN(CC5=C(c6ccc(Cl)cc6)CC(C)(C)CC5)CC4)cc3Oc3cnc4[nH]ccc4c3)cc2[N+](=O)[O-])CC1 — remaining binding (cell-free assay; competition with immobilised ligand; 1 µM): 100%
COc1cc(Nc2c(C#N)cnc3cc(OCCCN4CCN(C)CC4)c(OC)cc23)c(Cl)cc1Cl — remaining signal (cell-free assay; 0.5 µM): 100%
COc1cc(-c2cn(C3CCc4ccccc4N(CC(F)(F)F)C3=O)nn2)ccc1-n1ccc(C)n1 (stereo not drawn) — remaining binding (cell-free assay; competition with immobilised ligand; 1 µM): 100%
Nc1ncnc2occ(-c3ccc(NC(=O)Nc4cc(C(F)(F)F)ccc4F)cc3)c12 — remaining signal (cell-free assay; inhibitor; 20 µM): 0.1%
